Screens as filed in PubChem.
Kir21 block – blocks the mouse Kir2.1 inward-rectifier potassium channel; P35561; HEK293-Kir2.1, FluxOR thallium flux fluorescence; stronger effect = lower value; B-score at 10 µM; 310,000 compounds, 0.85% hits; AID 1672;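 active means fluorescence ratio B-score at or below minus 3 SD of library scores, with starting-brightness B-score within 2 SD, cut at about -4.2 in these data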;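 further: channel flux triggered by added potassium and thallium sulfate stimulus; B-score of peak minus minimum fluorescence over baseline after thallium stimulus; more negative B-score means stronger Kir2.1 block with less thallium influx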
KCNK9 block – inhibitors of human KCNK9 two-pore domain potassium channel; Q9NPC2; HEK293 KCNK9, FluxOR thallium flux fluorescence; stronger effect = lower value; B-score at 10 µM; 310,000 compounds, 1.2% hits; AID 488922;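 active means ratio B-score over 3 SD below the library mean, with starting fluorescence within 5 SD of its mean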;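 further: negative B-score means less thallium flux so channel inhibition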
KCNK3 block – human KCNK3 channel inhibition, primary screen. CHO-KCNK3 thallium flux, FluxOR fluorescence; stronger effect = lower value. B-score at 10 µM. 340,000 compounds, 0.84% hits. AID 602410;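 active means B-score under library mean minus 4 SD, starting fluorescence ratio at most library mean plus 5 SD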;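 further: more negative B-score means stronger inhibition of thallium flux through KCNK3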
KCNQ1 act – potentiators or activators of human KCNQ1 potassium channel. 310,000 compounds, 0.35% hits. CHO-K1 KCNQ1, thallium flux FluxOR fluorescence; stronger effect = higher value. B-score at 10 µM. P51787;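 active means fluorescence ratio B-score, a plate-corrected score, at least three library SD, with initial intensity B-score within 5 SD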
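Schedule – 37 °C overnight plating, 90-min dark dye load, 20-min compound pretreatment · System – stable KCNQ1 CHO-K1 line · Probe or stimulus – thallium- and potassium-containing depolarizing buffer · Measured by – kinetic FluxOR fluorescence, 10 s baseline plus 110 s post-stimulus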
KCNQ1 inh – human KCNQ1 channel inhibition; P51787; CHO-K1 KCNQ1, FluxOR thallium flux fluorescence; stronger effect = higher value; B-score at 10 µM; 310,000 compounds, 1.3% hits;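 active means compounds whose thallium flux B-score, printed positive for inhibition, exceeds three library SD while starting fluorescence stays within three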;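 further: channel opened by potassium depolarization with thallium stimulus after 20 min compound exposure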
hERG protect – compounds protecting human hERG from proarrhythmic drug block. activation (rescue from dofetilide block), less the hit threshold, % at 10 µM. CHO-hERG, FluxOR thallium flux, dofetilide IC70 present. Q12809. 310,000 compounds, 0.51% hits;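 active means activation above the mean of controls blocked by dofetilide plus 5 SD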;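 further: thallium influx through hERG after potassium depolarization seen as dye fluorescence rise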
KCNQ1 block val – human KCNQ1 channel inhibition, validation assay; KCNQ1 cell line, FluxOR thallium flux fluorescence; 1,600 compounds, 93% hits; inhibition, % at 10 µM; shares compounds with KCNQ1 inh;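 active means primary screen active, with duplicate mean exceeding buffer control mean plus 3 SD of buffer wells, cut at about 28% in these data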;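 further: 0% = buffer control ratio and 100% = XE991 inhibitor control ratio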
CHO Tl flux – KCNQ1 inhibitor counter-screen hit in parental CHO cells; shares compounds with KCNQ1 inh; parental CHO-K1, FluxOR thallium flux fluorescence ratio; stronger effect = lower value; zero means no signal rise above baseline; fluorescence ratio (Tl flux) at 10 µM; 1,600 compounds, 21% hits;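 active means mean of duplicate thallium-flux fluorescence ratios in parental host cells more than 5 SD below the buffer control mean, cut at about 0.38 in these data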;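 further: ratio is peak minus minimum fluorescence divided by baseline fluorescence; actives read low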
KCNQ1 ephys val – blocks human KCNQ1 current in automated patch clamp; shares compounds with KCNQ1 inh; KCNQ1-CHO cells; calls only at 10 µM; 490 compounds, 20% hits;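 active means KCNQ1 current drop exceeding 3 SD of negative control wells, seen in both duplicate runs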;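 further: steady state current during a 2 s step from -80 to +40 mV; negative values mean current inhibition and positive values mean potentiation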
KCNQ2 spec – KCNQ1 inhibitor that also blocks rat KCNQ2 channel; shares compounds with KCNQ1 inh; KCNQ2 cells, FluxOR thallium flux fluorescence; inhibition, % at 10 µM; 1,600 compounds, 71% hits;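 active means mean percent inhibition of the KCNQ2 thallium signal more than 5 SD above the buffer-only control wells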;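 further: KCNQ2 expressed in CHO cells; 0% = buffer control wells and 100% = XE-991 inhibitor control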
KCNQ1-KCNE1 inh – selectivity of KCNQ1 inhibitors: inhibition of human KCNQ1/KCNE1 channel; inhibition, % at 10 µM; 1,600 compounds, 77% hits; KCNQ1/KCNE1 cells, FluxOR thallium flux fluorescence; shares compounds with KCNQ1 inh;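 active means mean percent inhibition of duplicate wells above the buffer-only control mean plus 3 SD of those controls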;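 further: 0% = buffer only wells and 100% = XE-991 inhibitor control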
* hit, by the source's call; i = inactive; . = no result shown; + = active, no number. Most compounds without a hit are left out; they make up all but 3.7% or so of the library.

SMILES	Kir21 block	KCNK9 block	KCNK3 block	KCNQ1 act	KCNQ1 inh	hERG protect	KCNQ1 block val	CHO Tl flux	KCNQ2 spec	KCNQ1-KCNE1 inh	others
CCN(CC)C(=O)C1c2ccccc2Oc2ccccc21	-14.2	i	i	i	16*	-22.7	0.0	0.478	77.3%*	71.0%*
COC(=O)c1cc(NC(=O)c2cccc(C(F)(F)F)c2)c(=O)oc1C	-0.84	i	i	i	i	-6.2	.	.	.	.
O=C(Nc1cccc(Cl)c1)OCCN1CCN(Cc2ccccc2)CCC1=O	-0.11	i	i	i	11*	-17.2	69.5*	0.486	99.0%*	46.5%*
O=C(Nc1cccc(Cl)c1)N(CCCN1CCOCC1)Cc1ccccc1F	-0.06	i	i	i	11*	-13.1	78.5*	0.512	106.3%*	71.0%*
CN1/C(=C\C=C(C#N)C#N)C(C)(C)c2ccccc21	-0.54	i	i	i	26*	-10.3	+	0.0145*	i	i
COc1ccc(NC(=O)CSc2nnc(C)n2N)cc1S(=O)(=O)N1CCCCC1	.	.	i	.	.	.	.	.	.	.
Cc1ccc(N(CCC#N)C(=O)COC(=O)C2CCN(S(=O)(=O)c3ccc(C)c(C)c3)CC2)cc1	-0.93	i	i	i	i	-14.5	.	.	.	.
O=C(O)c1ccccc1C(=O)Nc1ccc(Oc2cccc3ccccc23)cc1	2.08	i	i	i	i	2.5	.	.	.	.
COc1ccc(N(CC(=O)NCc2ccc(Cl)cc2)S(=O)(=O)c2c(C)n[nH]c2C)cc1	-0.03	i	i	i	7*	-22.5	58.5*	0.489	74.7%*	60.0%*
COc1ccc(-c2csc(NC(=O)C3CC(=O)N(Cc4ccccc4)C3)n2)cc1OC (configuration not stated)	1.31	i	i	i	6*	-12.4	123.0*	0.381	92.7%*	163.0%*	KCNQ1 ephys val=i
O=C(Nc1ccc2ccccc2c1)C(c1ccccc1)C1CCCC1 (configuration not stated)	-0.3	-7.54*	i	i	15*	-24.9	138.5*	0.314*	123.0%*	167.0%*
O=c1[nH]c(=O)n(-c2ccc(F)cc2)c2c1C(C(F)(F)F)(C(F)(F)F)N=C(c1ccc(F)cc1)N2	0.65	i	i	i	6*	-9.6	57.0*	0.517	64.3%*	i
CC12CCC(=O)N1C(C(=O)Nc1cc(C(F)(F)F)ccc1N1CCCCC1)CS2 (configuration not stated)	-0.29	i	i	i	7*	-18.8	46.5*	0.412	103.0%*	47.5%*
CCOc1cc(CNCCSc2nnnn2C)cc(Br)c1OCc1ccccc1	-1.66	i	i	i	i	-21.2	.	.	.	.
O=C(Cn1cc(COc2ccc3ccc(=O)oc3c2)nn1)c1ccc(O)cc1	.	.	i	.	.	.	.	.	.	.
O=C(COc1coc(CN2CCN(c3ccccc3F)CC2)cc1=O)NC1CCCC1	0.67	i	i	i	i	-11.7	.	.	.	.
c1ccc(-c2noc(CSc3nnnn3-c3ccccc3)n2)cc1	0.78	i	i	i	6*	-10.7	60.5*	0.484	62.3%*	74.0%*
CC(=O)Nc1ccc(S(=O)(=O)NC(C)C(=O)NCC(c2ccco2)N(C)C)cc1 (configuration not stated)	.	.	i	.	.	.	.	.	.	.
